Source: ChEMBL document CHEMBL1938299, “Quinolinone-based agonists of S1P₁: use of a N-scan SAR strategy to optimize in vitro and in vivo activity” (Bioorg Med Chem Lett, 2012)
In brackets after ≈: the same amount, converted by molar mass.

Key:
[1] = biological target: T1, Sphingosine 1-phosphate receptor 1 (Homo sapiens, UniProt P21453); assay: Agonist activity at human S1P1 receptor expressed in human U2OS cells co-expressing eGFP assessed as receptor internalization into cytoplasm using Hoechst dye staining relative to 1-(4-(6-benzylbenzofuran-2-yl)-3- fluorobenzyl)azetidine-3-carboxylic acid; format: functional, cell-based
[2] = Plasma concentration in Lewis rat at 30 mg/kg, po after 24 hrs; format: ADME, organism-based; design: dose 30 mg/kg, route oral
[3] = biological target: T2, Sphingosine 1-phosphate receptor 3 (Homo sapiens, UniProt Q99500); assay: Agonist activity at human S1P3 receptor expressed in CHO-K1 cells co-expressing Gq/i5 G-protein assessed as calcium mobilization by FLIPR assay; format: functional, cell-based
Rattus norvegicus [4] = assay: Immunosuppressive activity in Lewis rat assessed as reduction in circulating peripheral lymphocyte count at 30 mg/kg, po after 24 hrs relative to control; format: functional; design: scale not given: the % may be the effect or the level left
[5] = Solubility of the compound in simulated intestinal fluid at pH 7.4; format: physicochemical
Outline: (§1)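 Compound solubility measured separately in 0.010 M aqueous HCl, in PBS at pH 7.4, and in simulated intestinal fluid.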

[6] = Half life in Sprague-Dawley rat at 1 mg/kg, iv; format: ADME, organism-based; design: dose 1 mg/kg, route intravenous; conditions: in vivo
Outline: (§2)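 Single intravenous dose of 1 mg/kg in DMSO vehicle to male Sprague–Dawley rats (N = 3/group). Clearance, steady-state volume of distribution and half-life were determined from plasma levels.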

Rattus norvegicus [7] = assay: Immunosuppressive activity in Lewis rat assessed as reduction in circulating peripheral lymphocyte count at 1 mg/kg, po after 24 hrs relative to control; format: functional; design: scale not given: the % may be the effect or the level left
Outline: (§3)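 Female Lewis rats (N = 5/group) given a single oral dose (0.30, 1.0 or 3.0 mg/kg) in 20% Captisol or HPBCD, 1% HPMC, 1% Pluronic F68, pH 2.0 with MSA. At 24 h, blood lymphocytes were counted as percent of vehicle control and total plasma compound measured. Significance by ANOVA/Dunnett's test versus vehicle.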

[8] = Efflux ratio of permeability in pig LLC-PK1 cells; format: ADME, cell-based, Sus scrofa
Outline: (§4)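 LLC-PK1 porcine proximal tubule cell monolayers; apparent permeability (Papp) of test compound through the cells measured, along with efflux ratio.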

[9] = Clearance in Sprague-Dawley rat at 1 mg/kg, iv; format: ADME, organism-based; design: dose 1 mg/kg, route intravenous; conditions: Sprague-Dawley, in vivo; outline: as §2
Rattus norvegicus [10] = assay: Immunosuppressive activity in po dosed Lewis rat assessed as reduction in circulating peripheral lymphocyte count after 24 hrs; format: functional, organism-based; outline: as §3
[11] = Plasma concentration in Lewis rat at 3 mg/kg, po after 24 hrs; format: ADME, organism-based; design: dose 3 mg/kg, route oral; outline: as §3
[12] = Solubility of the compound in 0.010 M aqueous hydrogen chloride at pH 7.4; format: physicochemical; conditions: in the assay text read “hydrogen chloride” for “hydrogen chloride at pH 7.4”; outline: as §1
[13] = biological target: T2, Sphingosine 1-phosphate receptor 3; assay: Agonist activity at human S1P3 receptor expressed in CHO-K1 cells co-expressing Gq/i5 G-protein assessed as calcium mobilization by FLIPR assay relative to S1P; format: functional, cell-based
Outline: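 Ca2+ mobilization in CHO-K1 cells expressing hS1P3 and a chimeric Gq/i5 G-protein. Efficacy expressed as % relative to S1P; compounds not reaching >10% of control activity reported as greater than the highest concentration tested.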

[14] = Oral bioavailability in Sprague-Dawley rat at 3 mg/kg; format: ADME, organism-based; conditions: Sprague-Dawley, in vivo
Outline: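 Bioavailability in male Sprague–Dawley rats (N = 3/group), calculated from AUC0–∞ values obtained after a 1 mg/kg iv dose (DMSO vehicle) and a 3 mg/kg po dose (20% Captisol, 1% HPMC, 1% pluronic F68, pH 2.0 with MSA).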

[15] = Plasma protein binding in rat; format: ADME, cell-free; conditions: read-out: PPB (converted)
Outline: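 Rat plasma protein binding measured in vitro, with bound and free compound separated by ultracentrifugation; reported as percent bound.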

[16] = Apparent permeability of the compound in pig LLC-PK1 cells; format: ADME, cell-based, Sus scrofa; outline: as §4
[17] = Intrinsic clearance in rat liver microsomes assessed per mg of protein after 30 mins; format: ADME, Microsome; conditions: read-out: CLH
Outline: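 Test compound incubated with rat liver microsomes for 30 min. Percent turnover measured and used to estimate intrinsic clearance.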

[18] = AUC (0 to 24 hrs) in Sprague-Dawley rat at 3 mg/kg, po; format: ADME, organism-based, Plasma; design: time < 24 hr, dose 3 mg/kg, route oral; conditions: Sprague-Dawley, plasma
[19] = biological target: T1, Sphingosine 1-phosphate receptor 1; assay: Agonist activity at human S1P1 receptor expressed in human U2OS cells co-expressing eGFP assessed as receptor internalization into cytoplasm using Hoechst dye staining; format: functional, cell-based
[20] = Plasma concentration in Lewis rat at 0.3 mg/kg, po after 24 hrs; format: ADME, organism-based; design: dose 0.3 mg/kg, route oral; outline: as §3
Rattus norvegicus [21] = assay: Immunosuppressive activity in Lewis rat assessed as reduction in circulating peripheral lymphocyte count at 3 mg/kg, po after 24 hrs relative to control; format: functional; design: scale not given: the % may be the effect or the level left; outline: as §3
[22] = Plasma concentration in Lewis rat at 1 mg/kg, po after 24 hrs; format: ADME, organism-based; design: dose 1 mg/kg, route oral; outline: as §3
[23] = Volume of distribution at steady state in Sprague-Dawley rat at 1 mg/kg, iv; format: ADME, organism-based; design: dose 1 mg/kg, route intravenous; conditions: in vivo, read-out: Vdss; outline: as §2
[24] = AUC (0 to 24 hrs) in Sprague-Dawley rat at 100 mg/kg, po; format: ADME, organism-based; design: time < 24 hr, dose 100 mg/kg, route oral; conditions: plasma
Rattus norvegicus [25] = assay: Ratio of AUC (0 to 24 hrs) at 100 mg/kg, po to AUC (0 to 24 hrs) at 3 mg/kg, po in Sprague-Dawley rat; format: ADME, organism-based; conditions: in vivo
Outline: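 Male Sprague–Dawley rats (N = 3/group) each received a single oral dose of 3 or 100 mg/kg, in 20% Captisol, 1% HPMC, 1% Pluronic F68, adjusted to pH 2.0 with MSA.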

[26] = Solubility of the compound in phosphate-buffered saline at pH 7.4; format: physicochemical; outline: as §1

T2 sequence (Q99500 whole entry): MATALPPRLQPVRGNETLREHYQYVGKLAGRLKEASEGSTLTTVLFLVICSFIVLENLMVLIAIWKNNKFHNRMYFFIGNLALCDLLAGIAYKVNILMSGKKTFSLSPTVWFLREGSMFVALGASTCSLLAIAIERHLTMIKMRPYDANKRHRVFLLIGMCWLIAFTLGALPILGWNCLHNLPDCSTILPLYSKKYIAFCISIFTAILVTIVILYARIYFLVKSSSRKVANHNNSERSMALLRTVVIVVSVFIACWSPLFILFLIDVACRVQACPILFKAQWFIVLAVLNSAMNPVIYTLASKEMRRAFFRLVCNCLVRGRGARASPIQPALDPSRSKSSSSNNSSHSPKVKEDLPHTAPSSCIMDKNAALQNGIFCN
T1 sequence (P21453 whole entry): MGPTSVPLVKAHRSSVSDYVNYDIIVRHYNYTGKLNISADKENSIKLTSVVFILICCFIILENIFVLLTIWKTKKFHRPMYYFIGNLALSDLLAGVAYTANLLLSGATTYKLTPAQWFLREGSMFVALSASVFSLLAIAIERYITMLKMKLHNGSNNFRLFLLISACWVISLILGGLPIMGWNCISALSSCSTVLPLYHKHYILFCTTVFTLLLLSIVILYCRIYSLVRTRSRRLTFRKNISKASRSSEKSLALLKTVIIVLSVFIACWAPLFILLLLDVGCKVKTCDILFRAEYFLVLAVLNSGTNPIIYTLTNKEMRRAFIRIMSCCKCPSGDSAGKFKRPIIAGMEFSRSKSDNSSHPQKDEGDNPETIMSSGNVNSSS

Row | SMILES | Efficacy [1] [%] | EC50 [3] [µM] | solubility [5] [µg/mL] | efflux ratio [8] | solubility [12] [µg/mL] | Papp [16] [nm/s] | microsomal CLint [17] [µL/min/mg] | EC50 [19] [µM] | concentration at 24 h [22] [µg/mL] | solubility [26] [µg/mL] | Activity (Rattus norvegicus [7]) [%] | other results
1 | FC(F)(F)c1cccc(-c2noc(-c3cc(-c4ccccc4)c(C(F)(F)F)s3)n2)c1 | 86 | > 25 |  |  |  |  |  |  |  |  |  | concentration at 24 h [2]: 1.1 µg/mL; Activity (Rattus norvegicus [4]): -66%
2 | Cn1cc(C(=O)Nc2ccc(-c3ccccc3)c(C(F)(F)F)c2)c(=O)c2ccccc21 | 110 | 1.5 | 11 (≈ 26 µM) | 0.4 | 1.3 (≈ 3.08 µM) | 12 | < 14 | 0.07 | 0.018 | < 1 | -3 | half-life [6]: 15 h; clearance [9]: 0.93 L/h/kg; Activity (Rattus norvegicus [10]): Dose-dependent effect; concentration at 24 h [11]: 0.048 µg/mL; Efficacy [13]: 92%; bioavailability [14]: 60%; fraction unbound [15]: 0.03; AUC(0-t) at 24 h [18]: 1.2 µg·h/mL; concentration at 24 h [20]: 0.0055 µg/mL; Activity (Rattus norvegicus [21]): -51%; Vd [23]: 11 L/kg; AUC(0-t) at 24 h [24]: 5.8 µg·h/mL; Ratio AUC (Rattus norvegicus [25]): 4.7
3 | Cn1cc(C(=O)Nc2ccc(-c3ccncc3)c(C(F)(F)F)c2)c(=O)c2ccccc21 | 110 | > 2.5 | 12 (≈ 28.3 µM) | 1.5 | 6.4 (≈ 15.1 µM) | 150 | 44 | 0.45 |  | 7.9 (≈ 18.7 µM) |  | 
4 | Cn1cc(C(=O)Nc2ccc(-c3ccccc3)c(C(F)(F)F)n2)c(=O)c2ccccc21 | 120 | > 2.5 | 2.3 (≈ 5.43 µM) |  | < 1 | < 10 | < 14 | 0.042 | 0.0013 | < 1 | 7 | 
5 | CCCCCCCCc1ccc(CC[C@](N)(CO)COP(=O)(O)O)cc1 |  |  |  |  |  |  |  |  |  |  |  | Efficacy [13]: 35%
6 | Cn1cc(C(=O)Nc2ccc(-c3ccccc3)c(C(F)(F)F)n2)c(=O)c2cnccc21 | 120 | > 2.5 | 10 (≈ 23.6 µM) | 1 | < 1 | 67 | < 14 | 0.02 | 0.13 | 2.4 (≈ 5.66 µM) | -67 | half-life [6]: 24 h; clearance [9]: 0.15 L/h/kg; Activity (Rattus norvegicus [10]): Dose-dependent effect; concentration at 24 h [11]: 0.64 µg/mL; bioavailability [14]: 110%; fraction unbound [15]: 0.02; AUC(0-t) at 24 h [18]: 12 µg·h/mL; concentration at 24 h [20]: 0.047 µg/mL; Activity (Rattus norvegicus [21]): -76%; Vd [23]: 5.1 L/kg; AUC(0-t) at 24 h [24]: 130 µg·h/mL; Ratio AUC (Rattus norvegicus [25]): 11
7 | CCCCCCCCCCCCC/C=C/[C@@H](O)[C@@H](N)COP(=O)(O)O | 91 |  |  |  |  |  |  | 0.018 |  |  |  | 

Second part, led by results:

Row | Efficacy [1] [%] | EC50 [3] [µM] | solubility [5] [µg/mL] | efflux ratio [8] | solubility [12] [µg/mL] | Papp [16] [nm/s] | microsomal CLint [17] [µL/min/mg] | EC50 [19] [µM] | concentration at 24 h [22] [µg/mL] | solubility [26] [µg/mL] | SMILES | Activity (Rattus norvegicus [7]) [%] | other results
8 | 130 | > 2.5 | 12 (≈ 28.3 µM) | 1.2 | < 1 | 23 | < 14 | 0.041 | 0.0097 | 1.6 (≈ 3.78 µM) | Cn1nc(C(=O)Nc2ccc(-c3ccccc3)c(C(F)(F)F)c2)c(=O)c2ccccc21 | 6 | 
9 | 110 | > 2.5 | 6.7 (≈ 15.8 µM) | 1.6 | 23 (≈ 54.3 µM) | 180 | 18 | 0.31 |  | < 1 | Cn1cc(C(=O)Nc2ccc(-c3cccnc3)c(C(F)(F)F)c2)c(=O)c2ccccc21 |  | 
10 | 59 | > 2.5 |  |  |  | < 10 | < 14 | 1.1 |  |  | Cn1cc(C(=O)Nc2cc(C(F)(F)F)c(-c3ccccc3)cn2)c(=O)c2ccccc21 |  | 
